In ChEMBL document CHEMBL4196123, “Discovery of an Orally Bioavailable Dual PI3K/mTOR Inhibitor Based on Sulfonyl-Substituted Morpholinopyrimidines” (ACS Med Chem Lett, 2018):
Active and inactive are the calls of the source. The calls are words filed in the database; no cut-off is given here.

Legend:
[1] = target: Voltage-gated inwardly rectifying potassium channel KCNH2 (Homo sapiens, UniProt Q12809); assay: Inhibition of recombinant human ERG expressed in CHO cells by automated whole cell patch clamp Qpatch method; type: cell-based
[2] = Inhibition of PI3K in human PC3 cells assessed as reduction in AKT phosphorylation at Ser473 measured after 2 hrs by fluorescence assay; type: cell-based; conditions: PC-3, 2 h
Cytochrome P450 2D6 = Cytochrome P450 2D6 (Homo sapiens, UniProt P10635); assay: Inhibition of CYP2D6 in human liver microsomes using bufuralol as substrate pretreated for 5 mins followed by NADPH addition and measured after 10 mins by LC-MS analysis; type: ADME
[3] = Oral bioavailability in CD1 mouse at 10 mg/kg administered via gavage by LC-MS/MS analysis; type: ADME, organism-based; conditions: in vivo
[4] = Apparent permeability across basolateral to apical side in human Caco2 cells measured after 90 mins by LC-MS/MS analysis; type: ADME, cell-based; conditions: Caco-2
[5] = target: PI3-kinase p110-alpha/p85-alpha (Homo sapiens, UniProt P42336, E542K); assay: Inhibition of recombinant human His-tagged p85alpha/p110alpha E542K mutant expressed in insect cells
Mus musculus = assay: Toxicity in Balb/c nu/nu mouse xenografted with human HT-29 cells harboring PIK3CA P449T mutant assessed as survival at 7.5 mg/kg, po administered daily via gavage for 27 days measured post last dose; type: organism-based; conditions: in vivo, 648 h
In short: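 Balb/c nu/nu mice carrying HT-29 xenografts (PIK3CA P449T), dosed by daily oral gavage for 27 days starting when mean tumor size was about 240 mm³, alongside a vehicle group. Survival was recorded after the 27-day treatment. Body weight change was measured over time. n = 6 per group, mean ± SEM, Dunnett's multiple comparison test.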

[6] = target: PI3-kinase p110-alpha/p85-alpha (Homo sapiens, UniProt P42336); assay: Inhibition of recombinant human full length N-terminal His-tagged p110alpha/p85alpha expressed in baculovirus expression system using PIP2 as substrate measured after 1 hr by Alexa633 Tracer-based fluorescence polarization assay
In short: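 PI3Kα enzyme inhibition; IC50 is the mean of duplicate measurements.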

[7] = Half life in CD1 mouse at 5 mg/kg, iv by LC-MS/MS analysis; type: ADME, organism-based; conditions: in vivo
[8] = target: PI3-kinase p110-alpha/p85-alpha (Homo sapiens, UniProt P42336, E545K); assay: Inhibition of recombinant human His-tagged p85alpha/p110alpha E545K mutant expressed in insect cells
PI3K p110 beta/p85 alpha = PI3K p110 beta/p85 alpha (Homo sapiens, UniProt P42338); assay: Inhibition of recombinant human full-length N-terminal His6-tagged p110beta/recombinant human full length p85alpha expressed in baculovirus infected Sf21 insect cells using PIP2 as substrate measured after 1 hr by Alexa633 Tracer-based fluorescence polarization assay
T47D = assay: Antiproliferative activity against human T47D cells harboring PI3KCA H1047R mutant after 72 hrs by MTT assay; type: functional, cell-based
[9] = Intrinsic clearance in human liver microsomes at […] pretreated up to 45 mins followed by NADPH addition and measured by LC-MS/MS analysis; type: ADME, microsome; conditions: read-out: CLH
[10] = Cmax in CD1 mouse at 10 mg/kg, po administered via gavage by LC-MS/MS analysis; type: ADME, organism-based; parameters: dose 10 mg/kg, route oral; conditions: in vivo
[11] = target: Phosphatidylinositol 4,5-bisphosphate 3-kinase catalytic subunit alpha isoform (Homo sapiens, UniProt P42336, H1047R); assay: Inhibition of p110alpha H1047R mutant (unknown origin)
[12] = target: Serine/threonine-protein kinase ATR (Homo sapiens) (UniProt Q13535); assay: Inhibition of ATR in human HT-29 cells assessed as reduction in camptothecin-induced Chk1 phosphorylation at Ser345 residue at 10 uM pretreated for 1 hr followed by camptothecin addition; type: cell-based
In short: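 HT-29 cells were pretreated with compound for 1 h, then exposed to camptothecin to induce DNA damage. ATR activity was read as phosphorylation of its substrate Chk1, with total Chk1 and β-actin as internal controls. […] served as reference inhibitor.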

Cytochrome P450 2C19 = Cytochrome P450 2C19 (Homo sapiens, UniProt P33261); assay: Inhibition of CYP2C19 in human liver microsomes using S-Mephenytoin as substrate pretreated for 5 mins followed by NADPH addition and measured after 45 mins by LC-MS analysis; type: ADME
MCF7 = assay: Antiproliferative activity against human MCF7 cells harboring PIK3CA E545K mutant after 72 hrs by MTT assay; type: functional, cell-based; conditions: MCF7, 72 h
[13] = Apparent permeability across apical to basolateral side in human Caco2 cells measured after 90 mins by LC-MS/MS analysis; type: ADME, cell-based; conditions: Caco-2
Cytochrome P450 3A4 [14] = target: T1, Cytochrome P450 3A4 (Homo sapiens, UniProt P08684); assay: Inhibition of CYP3A4 in human liver microsomes using midazolam as substrate pretreated for 5 mins followed by NADPH addition and measured after 5 mins by LC-MS analysis; type: ADME
Cytochrome P450 2C9 = Cytochrome P450 2C9 (Homo sapiens, UniProt P11712); assay: Inhibition of CYP2C9 in human liver microsomes using diclofenac as substrate pretreated for 5 mins followed by NADPH addition and measured after 10 mins by LC-MS analysis; type: ADME
Cytochrome P450 3A4 [15] = target: T1, Cytochrome P450 3A4; assay: Inhibition of CYP3A4 in human liver microsomes using testosterone as substrate pretreated for 5 mins followed by NADPH addition and measured after 5 mins by LC-MS analysis; type: ADME
[16] = Volume of distribution at steady state in CD1 mouse at 5 mg/kg, iv by LC-MS/MS analysis; type: ADME, organism-based; conditions: in vivo, read-out: Vdss
[17] = target: PI3-kinase p110-delta/p85-alpha (Homo sapiens, UniProt O00329); assay: Inhibition of recombinant human full-length N-terminal His6-tagged p110delta/recombinant human full length p85alpha expressed in baculovirus infected Sf21 insect cells using PIP2 as substrate measured after 1 hr by Alexa633 Tracer-based fluorescence polarization assay
Cytochrome P450 2B6 = Cytochrome P450 2B6 (Homo sapiens, UniProt P20813); assay: Inhibition of CYP2B6 in human liver microsomes using bupropion as substrate pretreated for 5 mins followed by NADPH addition and measured after 10 mins by LC-MS analysis; type: ADME
[18] = Clearance in CD1 mouse at 5 mg/kg, iv by LC-MS/MS analysis; type: ADME, organism-based; conditions: in vivo
HUVEC = assay: Cytotoxicity against HUVEC after 72 hrs by MTT assay; type: cell-based; conditions: Homo sapiens
HT-29 = assay: Antitumor activity against human HT-29 cells harboring PIK3CA P449T mutant xenografted in Balb/c nu/nu mouse assessed as tumor growth inhibition at 3.75 mg/kg, po administered daily via gavage for 27 days relative to control; type: functional; conditions: HT-29, po, 648 h, read-out: TGI
In short: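 Balb/c nu/nu mice carrying HT-29 xenografts were dosed by daily oral gavage for 27 days, starting when mean tumor size was about 240 mm³; vehicle group as control. Tumor volume estimated over time, and TGI calculated after 27 days. Mean ± SEM, n = 6. Dunnett's multiple comparison test.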

[19] = Efflux ratio of apparent permeability from basolateral to apical side over apical to basolateral side in human Caco2 cells after 90 mins by LC-MS/MS analysis; type: ADME, cell-based; conditions: Caco-2
[20] = Half life in CD1 mouse at 10 mg/kg, po administered via gavage by LC-MS/MS analysis; type: ADME, organism-based; conditions: in vivo

T1 sequence (P08684 whole entry): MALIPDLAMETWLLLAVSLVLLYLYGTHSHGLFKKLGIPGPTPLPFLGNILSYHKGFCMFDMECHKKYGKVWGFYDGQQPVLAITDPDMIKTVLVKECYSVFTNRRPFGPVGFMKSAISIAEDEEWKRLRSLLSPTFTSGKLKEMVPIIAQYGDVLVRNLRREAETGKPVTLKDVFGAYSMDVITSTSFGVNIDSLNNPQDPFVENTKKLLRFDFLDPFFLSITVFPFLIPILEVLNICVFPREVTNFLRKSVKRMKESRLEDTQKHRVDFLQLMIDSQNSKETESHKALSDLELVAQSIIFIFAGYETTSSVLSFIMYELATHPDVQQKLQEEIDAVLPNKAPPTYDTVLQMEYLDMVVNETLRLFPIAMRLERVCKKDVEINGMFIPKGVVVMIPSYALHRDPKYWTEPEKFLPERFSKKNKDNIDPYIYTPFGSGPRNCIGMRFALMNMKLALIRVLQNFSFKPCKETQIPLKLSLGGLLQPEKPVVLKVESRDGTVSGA
Sequence of PI3-kinase p110-alpha/p85-alpha (Homo sapiens, UniProt P42336, E542K) (P42336 whole entry E542K, looked up): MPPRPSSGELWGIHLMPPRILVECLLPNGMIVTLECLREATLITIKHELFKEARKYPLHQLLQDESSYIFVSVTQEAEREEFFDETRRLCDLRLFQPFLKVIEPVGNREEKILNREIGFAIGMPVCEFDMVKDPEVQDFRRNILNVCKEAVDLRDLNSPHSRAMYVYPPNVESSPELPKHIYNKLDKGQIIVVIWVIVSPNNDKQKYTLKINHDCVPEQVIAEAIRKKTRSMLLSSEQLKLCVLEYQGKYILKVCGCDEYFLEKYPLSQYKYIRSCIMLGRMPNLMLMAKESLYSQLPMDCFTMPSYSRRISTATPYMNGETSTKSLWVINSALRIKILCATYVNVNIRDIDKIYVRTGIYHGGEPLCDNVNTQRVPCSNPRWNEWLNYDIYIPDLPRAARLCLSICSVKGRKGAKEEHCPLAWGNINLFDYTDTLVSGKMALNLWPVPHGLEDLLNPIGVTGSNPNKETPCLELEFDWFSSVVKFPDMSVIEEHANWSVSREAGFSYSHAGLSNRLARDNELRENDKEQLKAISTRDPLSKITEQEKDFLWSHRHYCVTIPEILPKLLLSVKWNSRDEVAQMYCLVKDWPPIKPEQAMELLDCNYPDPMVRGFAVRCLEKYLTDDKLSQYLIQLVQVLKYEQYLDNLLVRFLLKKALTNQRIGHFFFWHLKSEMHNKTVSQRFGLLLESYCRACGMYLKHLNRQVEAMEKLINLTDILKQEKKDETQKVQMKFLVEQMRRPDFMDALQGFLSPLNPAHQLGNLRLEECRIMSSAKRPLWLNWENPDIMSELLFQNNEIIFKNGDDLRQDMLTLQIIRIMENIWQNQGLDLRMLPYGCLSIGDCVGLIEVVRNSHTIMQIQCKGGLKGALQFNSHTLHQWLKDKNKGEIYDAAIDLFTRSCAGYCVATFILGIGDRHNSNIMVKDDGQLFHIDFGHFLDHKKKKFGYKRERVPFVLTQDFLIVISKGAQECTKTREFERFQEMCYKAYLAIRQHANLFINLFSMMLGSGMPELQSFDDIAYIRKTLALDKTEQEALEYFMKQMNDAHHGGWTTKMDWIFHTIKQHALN
Sequence of Phosphatidylinositol 4,5-bisphosphate 3-kinase catalytic subunit alpha isoform (P42336 whole entry H1047R, canonical isoform): as the sequence (P42336 whole entry E542K, looked up) above, with K542E, H1047R counted along it
Sequence of Voltage-gated inwardly rectifying potassium channel KCNH2 (Q12809 whole entry): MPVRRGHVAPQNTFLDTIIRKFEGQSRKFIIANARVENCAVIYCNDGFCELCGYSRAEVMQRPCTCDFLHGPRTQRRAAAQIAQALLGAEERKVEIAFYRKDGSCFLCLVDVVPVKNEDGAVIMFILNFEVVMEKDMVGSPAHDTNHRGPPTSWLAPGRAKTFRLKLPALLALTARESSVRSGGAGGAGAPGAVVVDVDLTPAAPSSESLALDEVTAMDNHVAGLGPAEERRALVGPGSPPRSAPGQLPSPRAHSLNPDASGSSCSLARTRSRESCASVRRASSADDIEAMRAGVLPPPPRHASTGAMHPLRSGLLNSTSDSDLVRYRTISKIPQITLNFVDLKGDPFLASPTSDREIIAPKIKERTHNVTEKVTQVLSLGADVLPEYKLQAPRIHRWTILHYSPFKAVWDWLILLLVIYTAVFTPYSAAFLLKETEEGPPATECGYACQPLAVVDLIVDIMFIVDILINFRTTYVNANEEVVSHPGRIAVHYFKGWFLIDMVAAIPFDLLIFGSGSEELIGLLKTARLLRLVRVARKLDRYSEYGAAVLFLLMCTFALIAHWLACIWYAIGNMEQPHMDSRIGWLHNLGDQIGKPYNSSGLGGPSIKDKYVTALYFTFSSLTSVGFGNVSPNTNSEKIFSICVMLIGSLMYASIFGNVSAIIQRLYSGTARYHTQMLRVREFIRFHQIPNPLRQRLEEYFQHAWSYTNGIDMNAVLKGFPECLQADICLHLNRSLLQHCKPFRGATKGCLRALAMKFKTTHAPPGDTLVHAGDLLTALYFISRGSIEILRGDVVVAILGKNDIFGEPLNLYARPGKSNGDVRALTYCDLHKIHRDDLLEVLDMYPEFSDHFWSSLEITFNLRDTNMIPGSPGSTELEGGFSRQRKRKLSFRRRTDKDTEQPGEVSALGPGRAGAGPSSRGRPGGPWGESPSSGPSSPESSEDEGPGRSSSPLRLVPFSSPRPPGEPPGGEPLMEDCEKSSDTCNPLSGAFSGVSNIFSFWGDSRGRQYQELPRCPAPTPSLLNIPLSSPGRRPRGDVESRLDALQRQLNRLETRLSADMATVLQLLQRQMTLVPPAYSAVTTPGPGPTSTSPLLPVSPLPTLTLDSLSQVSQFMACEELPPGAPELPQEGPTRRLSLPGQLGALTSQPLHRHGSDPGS
Sequence of PI3-kinase p110-alpha/p85-alpha (Homo sapiens, UniProt P42336, E545K) (P42336 whole entry E545K, looked up): as the sequence (P42336 whole entry E542K, looked up) above, with K542E, E545K counted along it

## C[C@H]1COCCN1c1nc(-c2cnc(N)cc2F)cc(C2(S(C)(=O)=O)CC2)n1
[1]
  IC50: > 30000 nM
[2]
  IC50: 196 nM
Cytochrome P450 2D6
  IC50: > 10000 nM
[3]
  bioavailability: 94.6%
[4]
  Papp B→A at 1.5 h: > 10 ×10⁻⁶ cm/s
[5]
  IC50: 11 nM
Mus musculus
  Activity: Non-Toxic
[6]
  IC50: 10 to 20 nM
[7]
  half-life: 1.59 h
[8]
  IC50: 11 nM
PI3K p110 beta/p85 alpha
  IC50: 376 nM
T47D
  IC50: 30 nM
[9]
  CLint scaled: 5 to 16 mL/min/kg
[10]
  Cmax: 2980 ng/mL
[11]
  IC50: 15 nM
[12]
  inhibition: Active
Cytochrome P450 2C19
  IC50: > 10000 nM
MCF7
  IC50: 11 nM
[13]
  Papp A→B at 1.5 h: > 10 ×10⁻⁶ cm/s
Cytochrome P450 3A4 [14]
  IC50: > 10000 nM
Cytochrome P450 2C9
  IC50: > 10000 nM
Cytochrome P450 3A4 [15]
  IC50: > 10000 nM
[16]
  Vd: 1.4 L/kg
[17]
  IC50: 46 nM
Cytochrome P450 2B6
  IC50: > 10000 nM
[18]
  clearance: 15.2 mL/min/kg
HUVEC
  IC50: 108 nM
HT-29
  inhibition in vivo at 3.75 mg/kg: 54.4%
[19]
  efflux ratio at 1.5 h: 0.66
[20]
  half-life: 2.87 h
